# Results published in ChEMBL document CHEMBL1125382, “Benzazepinone calcium channel blockers. 2. Structure-activity and drug metabolism studies leading to potent antihypertensive agents. Comparison with benzothiazepinones” (J Med Chem, 1992).
# What was measured:
# Rattus norvegicus [1] = experiment: In vivo evaluation for the percentage decrease in blood pressure at 135 umol/kg administered through oral route in spontaneously hypertensive rats and observed for 0-6 h.; assay type: functional
# Procedure, shortened: (§1)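 Male spontaneously hypertensive rats, 15 weeks old, dosed by oral gavage at 135 μmol/kg. Blood pressure recorded directly via an indwelling abdominal aortic catheter exteriorized in the intrascapular region. Sampled over 20-s intervals every 5 min for 24 h. Value is the maximum percent fall in systolic pressure from predrug control within the stated period, mean of five rats.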
# Oryctolagus cuniculus [2] = species: Oryctolagus cuniculus; experiment: Vasorelaxant effects in circumferential strips of potassium-depolarized rabbit aorta. (IC50 in rabbit aorta strips contracted with KCl(95% confidence interval)); assay type: functional, organism-based
# Procedure, shortened: (§2)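 Circumferential strips of rabbit thoracic aorta, contracted by depolarization with 100 mM KCl, then exposed to various concentrations of compound.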
# Rattus norvegicus [3] = experiment: In vivo evaluation for the percentage decrease in blood pressure at 135 umol/kg administered through oral route in spontaneously hypertensive rats and observed for 12-18 h.; assay type: functional; procedure, shortened: as §1
# Rattus norvegicus [4] = experiment: In vivo evaluation for the percentage decrease in blood pressure at 135 umol/kg administered through oral route in spontaneously hypertensive rats and observed for 6-12 h.; assay type: functional; procedure, shortened: as §1
# Oryctolagus cuniculus [5] = species: Oryctolagus cuniculus; experiment: In vitro evaluation for the vasorelaxant effects in circumferential strips of potassium-depolarized rabbit aorta. (IC50 in rabbit aorta strips contracted with KCl; assay type: functional; procedure, shortened: as §2
# [6] = In Vitro evaluation for the affinity for the diltiazem receptor in isolated guinea pig skeletal muscle microsomal preparations by inhibiting [3H]diltiazem binding; assay type: microsomes, Cavia porcellus, Muscle tissue
# Procedure, shortened: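 Membranes from male guinea pig (350–450 g) hind-limb muscle, mainly quadriceps and gastrocnemius, in 50 mM Tris-HCl. 125–250 μg protein incubated with [3H]-d-cis-diltiazem and competing drug, 250 μL final, 30 °C for 1 h. Rapid GF/B filtration and scintillation counting. Nonspecific binding defined with 100 μM unlabeled diltiazem. Kd calculated from concentration–response curves for inhibition of specific binding; ±SEM.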
# Oryctolagus cuniculus [7] = species: Oryctolagus cuniculus; experiment: In Vitro evaluation for the vasorelaxant effects in circumferential strips of potassium-depolarized rabbit aorta. (IC50 in rabbit aorta strips contracted with KCl; assay type: functional; procedure, shortened: as §2
# Rattus norvegicus [8] = experiment: In vivo evaluation for the percentage decrease in blood pressure at 270 umol/kg administered through oral route in spontaneously hypertensive rats and observed for 12-18 h; assay type: functional
"IC50 (Oryctolagus cuniculus [2]; Oryctolagus cuniculus, Aorta) [nM]","IC50 (Oryctolagus cuniculus [5]; Oryctolagus cuniculus, Aorta) [nM]",IC50 (Oryctolagus cuniculus [5]) [nM],IC50 (Oryctolagus cuniculus [7]) [nM],IC50 (Oryctolagus cuniculus [2]) [nM],SMILES,Decrease (Rattus norvegicus [1]) [%],Decrease (Rattus norvegicus [3]) [%],Decrease (Rattus norvegicus [4]) [%],Kd [6] [nM],Decrease (Rattus norvegicus [8]) [%]
300,,,,,COc1ccc([C@@H]2Cc3c(cccc3C(F)(F)F)N(CCN(C)C)C(=O)[C@@H]2O)cc1,21,28,26,,
630,,,,,COc1ccc([C@@H]2Cc3c(cccc3C(F)(F)F)N(C[C@H]3CCCN3)C(=O)[C@@H]2OC(C)=O)cc1,21,26,22,,
,120,,,,COc1ccc(C2Sc3cc(OC)ccc3N(CCN(C)C)C(=O)C2OC(C)=O)cc1 (stereo not given),,,,42,
,520,,,,COc1ccc([C@@H]2Cc3c(cccc3C(F)(F)F)N(C[C@@H]3CCCN3C)C(=O)[C@@H]2OC(C)=O)cc1,30,29,29,,
,> 10000,,,,COc1ccc([C@H]2Cc3c(cccc3C(F)(F)F)N(CCN(C)C)C(=O)[C@@H]2OC(C)=O)cc1.Cl (relative stereo),5,11,9,3800,
2400,,,,,COc1ccc([C@@H]2Cc3c(OC)cccc3N(CCN(C)C)C(=O)[C@@H]2OC(C)=O)cc1.Cl,0,1,0,,
,,240,,,COc1ccc([C@@H]2Sc3cc(Cl)ccc3N(CCN(C)C)C(=O)[C@@H]2OC(C)=O)cc1 [CLENTIAZEM],,,,81,
,,,,,COc1ccc([C@@H]2Cc3cc(OC)ccc3N(CCN(C)C)C(=O)[C@@H]2OC(C)=O)cc1.Cl,15,10,8,,
,,,,,COc1ccc([C@H]2Cc3cc(Cl)ccc3N(CCN(C)C)C(=O)[C@H]2OC(C)=O)cc1 (relative stereo),1,9,4,8200,
890,,,,,COc1ccc([C@@H]2Cc3c(cccc3C(F)(F)F)N(C[C@H]3CCCN3)C(=O)[C@@H]2O)cc1,17,18,18,,
1100,,,,,COc1ccc([C@@H]2Cc3c(cccc3C(F)(F)F)N(C[C@H]3CCCN3C)C(=O)[C@@H]2OC(C)=O)cc1,20,18,21,,
,,,95,,COc1ccc([C@@H]2Cc3c(cccc3C(F)(F)F)N(C[C@@H]3CCCN3)C(=O)[C@@H]2O)cc1,30,27,26,,
210,,,,,COc1ccc([C@@H]2Sc3ccccc3N(CCN(C)C)C(=O)[C@@H]2OC(C)=O)cc1 (relative stereo) [DILTIAZEM],23,17,12,200,
,,,,,COc1ccc([C@@H]2Cc3c(cccc3C(F)(F)F)N(C[C@@H]3CCCN3)C(=O)[C@@H]2OC(C)=O)cc1,45,38,39,,
4700,,,,,COc1ccc([C@@H]2Cc3ccccc3N(CCN(C)C)C(=O)[C@@H]2OC(C)=O)cc1.Cl,8,,8,5100,13
1600,,,,,COc1ccc([C@@H]2Cc3cc(C(F)(F)F)ccc3N(CCN(C)C)C(=O)[C@@H]2OC(C)=O)cc1.Cl (stereo in doubt),19,19,22,180,
,,,,,COc1ccc([C@H]2Cc3cc(Cl)ccc3N(CCN(C)C)C(=O)[C@@H]2OC(C)=O)cc1,12,12,12,690,
1600,,,,,COc1ccc([C@@H]2Cc3c(Cl)cccc3N(CCN(C)C)C(=O)[C@@H]2OC(C)=O)cc1,9,11,8,,

"IC50 (Oryctolagus cuniculus [2]; Oryctolagus cuniculus, Aorta) [nM]","IC50 (Oryctolagus cuniculus [5]; Oryctolagus cuniculus, Aorta) [nM]",IC50 (Oryctolagus cuniculus [5]) [nM],IC50 (Oryctolagus cuniculus [7]) [nM],IC50 (Oryctolagus cuniculus [2]) [nM],SMILES,Decrease (Rattus norvegicus [1]) [%],Decrease (Rattus norvegicus [3]) [%],Decrease (Rattus norvegicus [4]) [%],Kd [6] [nM],Decrease (Rattus norvegicus [8]) [%]
,,,,,COc1ccc([C@@H]2Sc3cc(Cl)ccc3N(CCN(C)C)C(=O)[C@@H]2OC(C)=O)cc1 (relative stereo) [CLENTIAZEM],41,24,26,95,
,690,,,,CNCCN1C(=O)[C@H](O)[C@H](c2ccc(OC)cc2)Cc2c1cccc2C(F)(F)F,16,22,20,,
,,,,,COc1ccc([C@@H]2Cc3cc(C(F)(F)F)ccc3N(CCN(C)C)C(=O)[C@@H]2OC(C)=O)cc1.Cl,,18,19,,
1500,,,,,COc1ccc([C@@H]2Cc3cc(Cl)ccc3N(CCN(C)C)C(=O)[C@@H]2OC(C)=O)cc1,13,,14,,18
180,,,,,CNCCN1C(=O)[C@H](OC(C)=O)[C@H](c2ccc(OC)cc2)Cc2c1cccc2C(F)(F)F,32,32,34,,
,,,> 3000,,COc1ccc([C@@H]2Cc3c(cccc3C(F)(F)F)N(CC=O)C(=O)[C@@H]2OC(C)=O)cc1,,,,,
,240,,,,COc1ccc([C@@H]2Cc3c(cccc3C(F)(F)F)N(CCN(C)C)C(=O)[C@@H]2OC(C)=O)cc1.Cl,24,24,26,,
,1900,,,,CNCCN1C(=O)[C@H](O)[C@H](c2ccc(OC)cc2)Cc2cc(C(F)(F)F)ccc21,14,14,15,,
> 10000,,,,,COc1ccc([C@H]2Cc3cc(C(F)(F)F)ccc3N(CCN(C)C)C(=O)[C@H]2OC(C)=O)cc1.Cl (stereo in doubt),7,7,8,6300,
,,,,,COc1ccc([C@@H]2Cc3cc(C(F)(F)F)ccc3N(CCN(C)C)C(=O)[C@@H]2O)cc1.Cl,8,14,9,,
,,,,3900,COc1ccc([C@H]2Cc3c(cccc3C(F)(F)F)N(CCN(C)C)C(=O)[C@H]2OC(C)=O)cc1.Cl (stereo in doubt; 4p),,7,8,1200,
,,,,,COc1ccc([C@@H]2Cc3c(cccc3C(F)(F)F)N(CCO)C(=O)[C@@H]2OC(C)=O)cc1,1,4,3,,
,880,,,,CNCCN1C(=O)[C@H](OC(C)=O)[C@H](c2ccc(OC)cc2)Cc2cc(C(F)(F)F)ccc21,28,31,29,,
4900,,,,,COc1ccc([C@H]2Cc3c(cccc3C(F)(F)F)N(CCN(C)C)C(=O)[C@H]2OC(C)=O)cc1.Cl (stereo in doubt; 4n),9,9,9,2000,
,,,1800,,COc1ccc([C@@H]2Sc3ccccc3N(CCN(C)C)C(=O)[C@@H]2OC(C)=O)cc1 [DILTIAZEM],,,,,
150,,,,,COc1ccc([C@@H]2Cc3c(cccc3C(F)(F)F)N(CCN(C)C)C(=O)[C@@H]2OC(C)=O)cc1.Cl (stereo in doubt),31,30,27,120,
,7700,,,,COc1ccc([C@@H]2Cc3ccc(Cl)cc3N(CCN(C)C)C(=O)[C@@H]2OC(C)=O)cc1,7,4,2,,
,> 3000,,,,COc1ccc([C@@H]2Cc3c(cccc3C(F)(F)F)N(CC(=O)O)C(=O)[C@@H]2OC(C)=O)cc1,6,4,3,,
